Shown are actives, neighbours in structure and some others; about 2.4% of the full set was active somewhere.
NPY1 pot ag: NPY-Y1 receptor potentiators or agonists, primary screen, cell-based; Neuropeptide Y receptor type 1 (Homo sapiens), P25929; NPY-Y1 expressing cells, potentiator/agonist activation; activation, % at 3.6 µM; 0.37% of 220,000 active; AID 1304, 2008; in the data active = activation above about 33%, passing the limit was not always enough;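 note: cells stimulated with NPY at EC10 then isoproterenol at EC100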
S1P4 antagonist: S1P4 receptor antagonists, primary screen, cell-based. S1P4-expressing cells, antagonist mode, reporter read-out. 0.26% of 220,000 active. Sphingosine 1-phosphate receptor 4 (Homo sapiens), O95977. inhibition, % at 4.98 µM; in the data active = inhibition above about 29%
Target sequence (O95977 whole entry, looked up): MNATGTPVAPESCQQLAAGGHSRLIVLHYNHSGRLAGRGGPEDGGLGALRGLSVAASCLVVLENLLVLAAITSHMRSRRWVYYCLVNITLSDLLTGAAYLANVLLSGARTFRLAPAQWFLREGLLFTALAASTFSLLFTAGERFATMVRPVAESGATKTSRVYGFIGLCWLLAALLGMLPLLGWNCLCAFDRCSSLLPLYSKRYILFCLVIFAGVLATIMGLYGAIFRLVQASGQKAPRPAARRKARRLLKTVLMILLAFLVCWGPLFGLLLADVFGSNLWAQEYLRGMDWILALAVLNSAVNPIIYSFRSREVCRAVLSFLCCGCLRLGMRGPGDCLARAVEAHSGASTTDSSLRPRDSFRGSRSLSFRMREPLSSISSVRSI
NPY Y1 blocker: NPY-Y1 receptor antagonists, primary screen, cell-based. HEK293-CNG Y1 cells, membrane potential fluorescence; NPY at EC95, then isoproterenol. inhibition, % at 3.6 µM. 1% of 200,000 active;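 active = inhibition above the campaign mean inhibition of all tested compounds plus 3 SD, cut at about 20% in these data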
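Assay system: HEK293 cells with Y1 receptor plus CNG channel | Probe or stimulus: NPY (25 nM), isoproterenol (1 µM), Ro 20-1724 (25 µM) | Timing: Compound incubation 1 h at room temperature, readout 45 min post-stimulation | Measured by: Membrane-potential fluorescent dye readout | Benchmarks: High control isoproterenol alone, low control NPY with isoproterenol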
NPY-Y2 PAM-ag: NPY-Y2 potentiators or agonists, primary screen, cell-based. AID 1359, 2008. activation, % at 3.6 µM. 0.45% of 220,000 active. cells expressing NPY-Y2, potentiator/agonist read-out; in the data active = activation above about 27%;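 note: cells stimulated with NPY near EC25 plus isoproterenol at EC100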
NPY-Y2 antag: NPY-Y2 receptor antagonists, primary screen, cell-based; inhibition, % at 2.7 µM; 0.99% of 140,000 active; Neuropeptide Y receptor type 2 (Homo sapiens), P49146; NPY-Y2 expressing cells, antagonist mode; in the data active = inhibition above about 17%
S1P4 ag: S1P4 receptor agonists, primary screen, cell-based | Sphingosine 1-phosphate receptor 4 (Homo sapiens), O95977 | S1P4-expressing cell line, agonist reporter assay | activation, % at 4.98 µM | 0.35% of 220,000 active | AID 1509, 2009; in the data active = activation above about 11%
Numbers stand for hits.

Results for CCOC(=O)c1cnc2ccc(OC)cc2c1NCc1ccccc1 ?
NPY1 pot ag: inactive; S1P4 antagonist: inactive; NPY Y1 blocker: 27; NPY-Y2 PAM-ag: inactive; NPY-Y2 antag: 19; S1P4 ag: inactive

How did CCC(c1nnnn1Cc1cccs1)N1CCN(C2CCCC2)CC1 (configuration not stated) do in these assays?
NPY1 pot ag: inactive; S1P4 antagonist: inactive; NPY Y1 blocker: inactive; NPY-Y2 PAM-ag: inactive; NPY-Y2 antag: inactive; S1P4 ag: inactive

Results for COc1ccc(-n2nc(C#N)c(Cl)cc2=O)cc1 ?
NPY1 pot ag: inactive; S1P4 antagonist: 30.1; NPY Y1 blocker: inactive; NPY-Y2 PAM-ag: inactive; S1P4 ag: inactive

Results for CCOC(=O)C1(CC2CCCCO2)CCN(S(=O)(=O)c2cc(C)cs2)CC1 (configuration not stated) ?
NPY1 pot ag: inactive; S1P4 antagonist: inactive; NPY Y1 blocker: inactive; NPY-Y2 PAM-ag: inactive; S1P4 ag: inactive

What do the screens show for `CCC(C)n1c(SCC(=O)NCc2ccco2)nnc1-c1cccc(S(=O)(=O)N2CCOCC2)c1` (configuration not stated)?
NPY1 pot ag: inactive; S1P4 antagonist: inactive; NPY Y1 blocker: inactive; NPY-Y2 PAM-ag: inactive; NPY-Y2 antag: inactive; S1P4 ag: inactive

How did COc1cccc(CNCCc2c[nH]c3ccccc23)c1OCc1ccccc1 do in these assays?
NPY1 pot ag: inactive; S1P4 antagonist: inactive; NPY Y1 blocker: 50.5; NPY-Y2 PAM-ag: inactive; NPY-Y2 antag: 24.1; S1P4 ag: inactive

How did O=C(COC(=O)CCc1ccccc1)Nc1cc(S(=O)(=O)N2CCOCC2)ccc1N1CCCC1 do in these assays?
NPY1 pot ag: inactive; S1P4 antagonist: inactive; NPY Y1 blocker: inactive; NPY-Y2 PAM-ag: inactive; S1P4 ag: inactive

Results for Cc1ccc(CNC(=O)c2cc3c(=O)n(C)c4ccccc4c3n2C)o1 ?
NPY1 pot ag: inactive; S1P4 antagonist: inactive; NPY Y1 blocker: inactive; NPY-Y2 PAM-ag: inactive; NPY-Y2 antag: inactive; S1P4 ag: inactive

Results for CCOc1ccccc1NC(=O)C(OC(=O)C1CC1)c1ccccc1 (configuration not stated) ?
NPY1 pot ag: inactive; S1P4 antagonist: inactive; NPY-Y2 PAM-ag: inactive; S1P4 ag: inactive

How did Cn1nc(C(F)(F)F)c(-c2cccc(C(F)(F)F)c2)c1NC(=O)CSCC(=O)O do in these assays?
NPY1 pot ag: inactive; S1P4 antagonist: inactive; NPY-Y2 PAM-ag: inactive; S1P4 ag: inactive

What do the screens show for `CCOc1cc(N2CCOCC2)c(OCC)cc1NC(=O)CN1C(=O)NC(Cc2ccccc2)C1=O` (configuration not stated)?
NPY1 pot ag: inactive; S1P4 antagonist: inactive; NPY Y1 blocker: inactive; NPY-Y2 PAM-ag: inactive; NPY-Y2 antag: inactive; S1P4 ag: 12.0

Results for COc1cc(C(C#N)N2CCC(c3ccccc3)=N2)ccc1O (configuration not stated) ?
NPY1 pot ag: inactive; S1P4 antagonist: inactive; NPY-Y2 PAM-ag: inactive; S1P4 ag: inactive

How did O=C(c1ccc(Br)cc1)c1sc(N2CCOCC2)nc1-c1ccccc1 do in these assays?
NPY1 pot ag: inactive; S1P4 antagonist: inactive; NPY Y1 blocker: inactive; NPY-Y2 PAM-ag: inactive; S1P4 ag: inactive

How did C=CCN=c1scc(-c2ccc3c(c2)NC(=O)CO3)n1/N=C(\C)c1ccccn1 do in these assays?
NPY1 pot ag: inactive; S1P4 antagonist: inactive; NPY Y1 blocker: inactive; NPY-Y2 PAM-ag: 34; S1P4 ag: inactive

How did Cc1ccc(-c2[nH]nc(N)c2N=Nc2ccccc2C)cc1 do in these assays?
NPY1 pot ag: inactive; S1P4 antagonist: inactive; NPY Y1 blocker: inactive; NPY-Y2 PAM-ag: inactive; NPY-Y2 antag: inactive; S1P4 ag: inactive

How did Cc1ccc(N)c(C(O)(C(F)(F)F)C(F)(F)F)c1 do in these assays?
NPY1 pot ag: inactive; S1P4 antagonist: inactive; NPY Y1 blocker: inactive; NPY-Y2 PAM-ag: inactive; NPY-Y2 antag: inactive; S1P4 ag: inactive

Results for Nc1nc(Nc2ccccc2)nc2ccccc12 ?
NPY1 pot ag: 73; S1P4 antagonist: inactive; NPY Y1 blocker: inactive; NPY-Y2 PAM-ag: 68; NPY-Y2 antag: inactive; S1P4 ag: inactive

What do the screens show for `Cc1cc(C(=O)CSc2nnc(-c3cccnc3)n2-c2ccccc2F)c(C)n1C`?
NPY1 pot ag: inactive; S1P4 antagonist: inactive; NPY Y1 blocker: inactive; NPY-Y2 PAM-ag: inactive; NPY-Y2 antag: inactive; S1P4 ag: 27.1

Results for CCCn1c(O)c(N=NC(=O)c2cccnc2)c2cc(Br)ccc21 ?
NPY1 pot ag: inactive; S1P4 antagonist: inactive; NPY-Y2 PAM-ag: inactive; S1P4 ag: inactive

Results for CCCn1c(=N)n(CC(O)COc2ccc(C)cc2)c2ccccc21 (configuration not stated) ?
NPY1 pot ag: inactive; S1P4 antagonist: inactive; NPY-Y2 PAM-ag: inactive; S1P4 ag: inactive

How did N#Cc1nc(-c2ccco2)oc1N1CCC(Cc2ccccc2)CC1 do in these assays?
NPY1 pot ag: inactive; S1P4 antagonist: inactive; NPY Y1 blocker: 21; NPY-Y2 PAM-ag: inactive; NPY-Y2 antag: 20; S1P4 ag: inactive

How did Oc1cccc(NC(=S)Nc2cccnc2)c1 do in these assays?
NPY1 pot ag: 61.6; S1P4 antagonist: inactive; NPY Y1 blocker: inactive; NPY-Y2 PAM-ag: 60.3; NPY-Y2 antag: inactive; S1P4 ag: inactive

What do the screens show for `Cc1ccc(C(c2nnnn2C(C)(C)C)N(Cc2ccco2)Cc2cccs2)cc1` (configuration not stated)?
NPY1 pot ag: inactive; S1P4 antagonist: inactive; NPY Y1 blocker: inactive; NPY-Y2 PAM-ag: inactive; NPY-Y2 antag: 18; S1P4 ag: inactive

How did COc1c(O)ccc(C2NC(=O)NC(C)=C2C(=O)Nc2ccccc2C)c1[N+](=O)[O-] (configuration not stated) do in these assays?
NPY1 pot ag: inactive; S1P4 antagonist: inactive; NPY Y1 blocker: inactive; NPY-Y2 PAM-ag: inactive; S1P4 ag: inactive

Results for COc1ccccc1C1CCN(C(=O)c2cccs2)CC1 ?
NPY1 pot ag: inactive; S1P4 antagonist: inactive; NPY-Y2 PAM-ag: inactive; S1P4 ag: inactive

Results for CCCCCC1CCC(C(=O)O)CC1 (configuration not stated) ?
NPY1 pot ag: inactive; S1P4 antagonist: inactive; NPY Y1 blocker: 26.1; NPY-Y2 PAM-ag: inactive; NPY-Y2 antag: inactive; S1P4 ag: inactive

What do the screens show for `COc1ccc2c(c1)sc(N)[n+]2Cc1cc(C)cc2cccnc12`?
NPY1 pot ag: inactive; S1P4 antagonist: inactive; NPY Y1 blocker: 49; NPY-Y2 PAM-ag: inactive; NPY-Y2 antag: 48; S1P4 ag: inactive

Results for Cc1cc(C)nc(N2CCN(C(=O)CCC(=O)Nc3nnc(C(C)C)s3)CC2)n1 ?
NPY1 pot ag: inactive; S1P4 antagonist: inactive; NPY-Y2 PAM-ag: inactive; S1P4 ag: inactive

Screening results: PubChem BioAssay, The Scripps Research Institute Molecular Screening Center
